pEC50, pKi: −log10 of the molar value. The source made the active and inactive calls. The calls are words filed in the database; no cut-off is given here.
Tests used:
[1] = Lipophilicity, log D of the compound by RP-HPLC analysis; format: physicochemical
[2] = target: T1, Free fatty acid receptor 1 (Homo sapiens, UniProt O14842); experiment: Displacement of 3-[4-({2',6'-dimethyl-6-[(4-[3H])phenylmethoxy]biphenyl-3-yl}methoxy)phenyl] propanoic acid from human GPR40 receptor expressed in CHO cell membrane after 90 mins by liquid scintillation counting in the presence of 0.2% BSA; format: cell membranes
T1 sequence (O14842 whole entry): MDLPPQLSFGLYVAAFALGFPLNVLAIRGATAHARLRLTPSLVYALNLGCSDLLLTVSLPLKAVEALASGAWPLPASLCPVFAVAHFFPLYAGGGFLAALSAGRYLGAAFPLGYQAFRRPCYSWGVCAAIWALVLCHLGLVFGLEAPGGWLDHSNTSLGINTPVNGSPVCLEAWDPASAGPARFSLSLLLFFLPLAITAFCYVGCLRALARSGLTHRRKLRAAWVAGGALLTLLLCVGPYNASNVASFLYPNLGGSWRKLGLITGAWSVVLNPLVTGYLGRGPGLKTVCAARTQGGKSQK
Method in brief: (§1)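 Membranes from CHO lines stably expressing human or rat GPR40, buffer 25 mmol/L Tris-HCl pH 7.5, 5 mmol/L EDTA, protease inhibitors, 0.05% CHAPS, 0.2% fatty-acid-free BSA. Tritiated ligand at 2 or 6 nmol/L with graded test compound, 90 min room temperature, GF/C filtration, scintillation counting. Nonspecific binding: 10 μmol/L unlabeled ligand. IC50 by nonlinear regression, Ki = IC50/(1+[L]/Kd).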

HepG2 [3] = experiment: Induction of apoptosis in human HepG2 cells assessed as caspase 3/7 activity at 30 uM after 24 hrs by caspase Glo assay relative to staurosporine; format: cell-based; settings: hepg2, 24 h
Method in brief: (§2)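 HepG2 cells seeded 2 × 10^4/well, treated 1 day in DMEM with 0.5% FBS, 2 mM L-glutamine, 1 mM pyruvate. Caspase-Glo 3/7 luminescence; activity = (compound − 1% DMSO)/(30 μM staurosporine − 1% DMSO) ×100, n = 3.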

[4] = Cytotoxicity against human HepG2 cells assessed as intracellular ATP level at 30 uM after 24 hrs by ATPlite assay relative to control; format: cell-based; settings: read-out: Activity
Method in brief: (§3)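 HepG2 cells seeded 2 × 10^4/well, treated 1 day in DMEM with 0.5% FBS, 2 mM L-glutamine, 1 mM pyruvate. ATP measured by ATPlite luminescence; % of 1% DMSO control (RLU ratio ×100), n = 3.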

[5] = target: Free fatty acid receptor 1 (Rattus norvegicus, UniProt Q8K3T4); experiment: Displacement of 3-[4-({2',6'-dimethyl-6-[(4-[3H])phenylmethoxy]biphenyl-3-yl}methoxy)phenyl] propanoic acid from rat GPR40 receptor expressed in CHO cell membrane after 90 mins by liquid scintillation counting in the presence of 0.2% BSA; format: cell membranes; method in brief: as §1
Free fatty acid receptor 1 (Rattus norvegicus, UniProt Q8K3T4), sequence (Q8K3T4 whole entry): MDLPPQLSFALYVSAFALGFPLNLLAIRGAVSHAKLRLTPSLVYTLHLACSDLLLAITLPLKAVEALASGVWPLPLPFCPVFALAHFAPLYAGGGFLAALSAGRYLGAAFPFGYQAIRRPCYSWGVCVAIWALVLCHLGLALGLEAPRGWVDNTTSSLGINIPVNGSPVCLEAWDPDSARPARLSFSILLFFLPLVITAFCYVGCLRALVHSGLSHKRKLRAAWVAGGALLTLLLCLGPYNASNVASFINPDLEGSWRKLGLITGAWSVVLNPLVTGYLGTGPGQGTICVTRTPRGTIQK

[6] = target: T1, Free fatty acid receptor 1; experiment: Agonist activity at human GPR40 receptor expressed in CHO cells assessed as increase in intracellular calcium level for 90 secs by FLIPR assay in the presence of 0.1% BSA; format: functional, cell-based
Method in brief: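 CHO dhfr cells stably expressing human GPR40 plated overnight, loaded 60 min at 37 °C with Fluo 4 AM (2.5 μg/mL), 2.5 mmol/L probenecid, 0.1% fatty acid-free BSA. Ca2+ rise after compound addition read 90 s; response scaled between vehicle (0%) and 10 μM γ-linolenic acid (100%).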

HepG2 [7] = experiment: Induction of apoptosis in human HepG2 cells assessed as caspase 3/7 activity at 10 uM after 24 hrs by caspase Glo assay relative to staurosporine; format: cell-based; settings: hepg2, 24 h; method in brief: as §2
[8] = Cytotoxicity against human HepG2 cells assessed as intracellular ATP level at 10 uM after 24 hrs by ATPlite assay relative to control; format: cell-based; settings: read-out: Activity; method in brief: as §3
[9] = Metabolic stability in human hepatic microsomes; format: ADME; settings: liver microsomes, read-out: Stability
[10] = Metabolic stability in rat hepatic microsomes; format: ADME; settings: liver microsomes, read-out: Stability
Rattus norvegicus [11] = species on record: Rattus norvegicus; experiment: Insulinotropic activity in rat INS1(833/15) cells assessed as increase in insulin secretion at >0.1 uM after 2 hrs by competitive enzyme immunoassay in the presence of 11 mM glucose; format: functional, cell-based
Method in brief: (§4)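 INS-1 833/15 cells seeded on poly-L-lysine, cultured 2 days, preincubated in KRBH (0.2% FFA-free BSA) with 1 mM glucose, then 2 h in KRBH at 1–16 mM glucose with or without compound (DMSO vehicle). Secreted insulin by EIA; expressed as fold over 1 mM glucose alone, mean ± SD (n = 3–6).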

Rattus norvegicus [12] = species on record: Rattus norvegicus; experiment: Insulinotropic activity in rat INS1(833/15) cells assessed as increase in insulin secretion at 1 uM after 2 hrs by competitive enzyme immunoassay in the presence of >6 mM glucose; format: functional, cell-based; method in brief: as §4
Rattus norvegicus [13] = species on record: Rattus norvegicus; experiment: Insulinotropic activity in rat INS1(833/15) cells assessed as increase in insulin secretion at 1 uM after 2 hrs by competitive enzyme immunoassay in the presence of 1 mM glucose; format: functional, cell-based; method in brief: as §4
Rattus norvegicus [14] = species on record: Rattus norvegicus; experiment: Insulinotropic activity in rat INS1(833/15) cells assessed as increase in insulin secretion after 2 hrs by competitive enzyme immunoassay in the presence of 11 mM glucose; format: functional, cell-based; method in brief: as §4
Rattus norvegicus [15] = species on record: Rattus norvegicus; experiment: Insulinotropic activity in rat INS1(833/15) cells assessed as increase in insulin secretion at 1 uM after 2 hrs by competitive enzyme immunoassay in the presence of 4 mM glucose; format: functional, cell-based; method in brief: as §4
Rattus norvegicus [16] = species on record: Rattus norvegicus; experiment: Insulinotropic activity in rat INS1(833/15) cells assessed as increase in insulin secretion at 1 uM after 2 hrs by competitive enzyme immunoassay in the presence of 16 mM glucose; format: functional, cell-based; method in brief: as §4
Rattus norvegicus [17] = species on record: Rattus norvegicus; experiment: Insulinotropic activity in rat INS1(833/15) cells assessed as increase in insulin secretion at 10 uM after 2 hrs by competitive enzyme immunoassay in the presence of low concentration of glucose; format: functional, cell-based; method in brief: as §4
Rattus norvegicus [18] = species on record: Rattus norvegicus; experiment: Insulinotropic activity in rat INS1(833/15) cells assessed as increase in insulin secretion at 10 uM after 2 hrs by competitive enzyme immunoassay in the presence of 16 mM glucose; format: functional, cell-based; method in brief: as §4
Rattus norvegicus [19] = species on record: Rattus norvegicus; experiment: Insulinotropic activity in rat INS1(833/15) cells assessed as increase in insulin secretion at 10 uM after 2 hrs by competitive enzyme immunoassay in the presence of 11 mM glucose; format: functional, cell-based; method in brief: as §4
Rattus norvegicus [20] = experiment: Induction of hypoglycemia in fasted Sprague-Dawley rat assessed as increase in insulin secretion level at 30 mg/kg, po after 30 mins; format: organism-based; design: dose 30 mg/kg, route oral; settings: in vivo, 0.5 h
Method in brief: (§5)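 Eight-week-old male SD rats fasted overnight, grouped by body weight (n = 6), single oral dose in 0.5% methylcellulose vehicle; tail-vein blood before and 0.5, 1, 2, 3 h after dosing; plasma glucose by analyzer, insulin by ELISA; mean ± SD.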

Rattus norvegicus [21] = species on record: Rattus norvegicus; experiment: Insulinotropic activity in rat INS1(833/15) cells assessed as increase in insulin secretion at 30 uM after 2 hrs by competitive enzyme immunoassay in the presence of low concentration of glucose; format: functional, cell-based; method in brief: as §4
Rattus norvegicus [22] = species on record: Rattus norvegicus; experiment: Insulinotropic activity in rat INS1(833/15) cells assessed as increase in insulin secretion at 30 uM after 2 hrs by competitive enzyme immunoassay in the presence of 16 mM glucose; format: functional, cell-based; method in brief: as §4
Rattus norvegicus [23] = experiment: Induction of hypoglycemia in fasted Sprague-Dawley rat assessed as decrease in plasma glucose level below normal fasting level at 10 mg/kg, po; format: organism-based; design: dose 10 mg/kg, route oral; settings: in vivo; method in brief: as §5
Rattus norvegicus [24] = species on record: Rattus norvegicus; experiment: Insulinotropic activity in rat INS1(833/15) cells assessed as increase in insulin secretion at 30 uM after 2 hrs by competitive enzyme immunoassay in the presence of 11 mM glucose; format: functional, cell-based; method in brief: as §4

Structure (SMILES)	logD [1]	pKi [2]	Activity (HepG2 [3])	viability at 24 h, 30 µM [4]	pKi [5]	pEC50 [6]	Activity (HepG2 [7])	viability at 24 h, 10 µM [8]	microsomal CLint [9]	also measured
Cc1cc(OCC2(O)CCS(=O)(=O)CC2)cc(C)c1-c1cccc(COc2ccc(CCC(=O)O)c(F)c2)c1	2.78	7.72	2.8%	61.5%	8.09	7.82	-0.2%	88.6%		
Cc1cc(OCCCN2CCCC2=O)cc(C)c1-c1cccc(COc2ccc(CCC(=O)O)c(F)c2)c1	3.51	7.68	20.3%	30.3%	8.01	7.49	0.2%	54.1%	7 µL/min/mg	microsomal CLint [10]: 5 µL/min/mg
COc1ccc(-c2c(C)cccc2C)cc1COc1ccc(CCC(=O)O)cc1	4.04	6.28			5.00					
COc1cc(COc2ccc(CCC(=O)O)c(F)c2)cc(-c2c(C)cccc2C)c1	4.16	7.00			6.92					
Cc1cc(OC2CCS(=O)(=O)CC2)cc(C)c1-c1cccc(COc2ccc(CCC(=O)O)c(F)c2)c1	3.06	7.80	28.9%	38%	8.19	7.60	-0.5%	79.8%	3 µL/min/mg	Activity (Rattus norvegicus [11]): Active; Activity (Rattus norvegicus [12]): Active; Activity (Rattus norvegicus [13]): inactive; Activity (Rattus norvegicus [14]): Dose-dependent effect; Activity (Rattus norvegicus [15]): inactive; Activity (Rattus norvegicus [16]): Active
CCOCCOc1cc(C)c(-c2cccc(COc3ccc(CCC(=O)O)cc3)c2)c(C)c1	3.89	7.64			8.00	7.89				
CCOCCOc1cc(C)c(-c2cccc(COc3ccc(CCC(=O)O)c(F)c3)c2)c(C)c1	4.14	7.92			8.35	8.35			8 µL/min/mg	
COc1ccc(COc2ccc(CCC(=O)O)cc2)cc1-c1c(C)cccc1C	3.38	7.33			7.06	7.70				
Cc1cc(OCc2ccccc2)cc(C)c1-c1cccc(COc2ccc(CCC(=O)O)cc2)c1	5.08	7.82			8.17	7.85				
Cc1cc(OC2CCS(=O)(=O)CC2)cc(C)c1-c1cccc(CNc2ccc(CCC(=O)O)c(F)c2)c1	2.44	7.74	-0.7%	60.7%	8.29	7.64	-0.5%	78.8%		
Cc1cccc(Oc2cc(C)c(-c3cccc(COc4ccc(CCC(=O)O)c(F)c4)c3)c(C)c2)n1.Cl	4.23	7.92	41.1%	47.5%	8.17	7.51	-0.4%	56.7%		
Cc1cc(OC2CCOCC2)cc(C)c1-c1cccc(COc2ccc(CCC(=O)O)c(F)c2)c1	4.1	7.70	42.8%	38.1%	8.17	7.64	0.9%	60.3%		
CCS(=O)(=O)CCOc1cc(C)c(-c2cccc(CNc3ccc(CCC(=O)O)c(F)c3)c2)c(C)c1	2.39	7.70	-0.9%	45.7%	8.35	7.00	-1%	79.8%	2 µL/min/mg	
CC(C)[C@H]1CC[C@H](C(=O)N[C@H](Cc2ccccc2)C(=O)O)CC1										Activity (Rattus norvegicus [17]): Active; Activity (Rattus norvegicus [18]): Active; Activity (Rattus norvegicus [19]): Active
CCOCCOc1cc(C)c(-c2cccc(CNc3ccc(CCC(=O)O)c(F)c3)c2)c(C)c1.Cl	3.49	7.74	1.2%	48.5%	8.21	7.59	5.3%	9.9%		
Cc1cc(OCC2CC2)cc(C)c1-c1cccc(COc2ccc(CCC(=O)O)cc2)c1	4.61	7.80			8.25	7.82				
CCS(=O)(=O)CCOc1cc(C)c(-c2cccc(COc3ccc(CCC(=O)O)c(F)c3)c2)c(C)c1	3.02	7.82	17.7%	32.5%	8.38	7.60	-1.1%	79.8%	6 µL/min/mg	microsomal CLint [10]: 10 µL/min/mg
COc1cc(C)c(-c2cccc(COc3ccc(CCC(=O)O)cc3)c2)c(C)c1	3.83	7.60			8.21	7.92				
COc1ccc(Cl)cc1C(=O)NCCc1ccc(S(=O)(=O)NC(=O)NC2CCCCC2)cc1 [GLYBURIDE]										Activity (Rattus norvegicus [20]): Toxic; Activity (Rattus norvegicus [21]): Active; Activity (Rattus norvegicus [22]): Active; Activity (Rattus norvegicus [23]): Toxic; Activity (Rattus norvegicus [24]): Active
Cc1cccc(C)c1-c1cccc(COc2ccc(CCC(=O)O)cc2)c1	4.04	7.34			7.57	7.66			28 µL/min/mg	microsomal CLint [10]: 34 µL/min/mg
Cc1cccc(C)c1-c1cccc(COc2ccc(CCC(=O)O)cc2)c1C	4.22	7.24			7.52	7.40				
Cc1cccc(C)c1-c1cccc(COc2ccc(CCC(=O)O)c(F)c2)c1					7.44				69 µL/min/mg	microsomal CLint [10]: 39 µL/min/mg

Reference: ChEMBL document CHEMBL2046346, “Discovery of phenylpropanoic acid derivatives containing polar functionalities as potent and orally bioavailable G protein-coupled receptor 40 agonists for the treatment of type 2 diabetes” (J Med Chem, 2012)
